Reference: ChEMBL document CHEMBL1255404, “Spread of OXA-48-encoding plasmid in Turkey and beyond” (2010)

What was measured:
Assay type in all cases: functional
Escherichia coli [1] = assay: Antimicrobial activity against Escherichia coli isolate J53 harboring p3A containing beta-lactamase OXA-48 located within transposon Tn1999 by Etest method in presence of beta-lactamase inhibitor clavulanic acid
How it was run: (§1)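 β-Lactam MICs read with Etest strips. Strains are E. coli J53 recipient and J53 transconjugants carrying OXA-48-positive plasmids recovered from clinical enterobacterial isolates.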

Escherichia coli [2] = assay: Antimicrobial activity against Escherichia coli isolate J53 harboring p4A containing beta-lactamase OXA-48 located within transposon Tn1999 by Etest method in presence of beta-lactamase inhibitor clavulanic acid; how it was run: as §1
Escherichia coli [3] = assay: Antimicrobial activity against Escherichia coli isolate J53 harboring p6A containing beta-lactamase OXA-48 located within transposon Tn1999 by Etest method in presence of beta-lactamase inhibitor clavulanic acid; how it was run: as §1
Klebsiella pneumoniae [4] = assay: Antimicrobial activity against Klebsiella pneumoniae isolate Kp7A expressing beta-lactamase OXA-48 by Etest method in presence of beta-lactamase inhibitor clavulanic acid
How it was run: (§2)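 MICs of β-lactams read from Etest strips. The test organisms are carbapenem-resistant, OXA-48-positive clinical Enterobacteriaceae isolates recovered from Turkey, Lebanon, Egypt, France and Belgium.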

Klebsiella pneumoniae [5] = assay: Antimicrobial activity against Klebsiella pneumoniae isolate KpI-1 expressing beta-lactamase OXA-48 and CTX-M-15 by Etest method in presence of beta-lactamase inhibitor clavulanic acid; how it was run: as §2
Klebsiella pneumoniae [6] = assay: Antimicrobial activity against Klebsiella pneumoniae isolate KpI-2 expressing beta-lactamase OXA-48 and CTX-M-15 by Etest method in presence of beta-lactamase inhibitor clavulanic acid; how it was run: as §2
Escherichia coli [7] = assay: Antimicrobial activity against Escherichia coli isolate J53 harboring pI-1 containing beta-lactamase OXA-48 located within transposon Tn1999.2 by Etest method in presence of beta-lactamase inhibitor clavulanic acid; how it was run: as §1
Klebsiella pneumoniae [8] = assay: Antimicrobial activity against Klebsiella pneumoniae isolate KpBIC expressing beta-lactamase OXA-48 by Etest method in presence of beta-lactamase inhibitor clavulanic acid; how it was run: as §2
Escherichia coli [9] = assay: Antimicrobial activity against Escherichia coli isolate J53 harboring pE containing beta-lactamase OXA-48 located within transposon Tn1999.2 by Etest method in presence of beta-lactamase inhibitor clavulanic acid; how it was run: as §1
Escherichia coli [10] = assay: Antimicrobial activity against Escherichia coli isolate J53 harboring pBEL containing beta-lactamase OXA-48 located within transposon Tn1999.2 by Etest method in presence of beta-lactamase inhibitor clavulanic acid; how it was run: as §1
Klebsiella pneumoniae [11] = assay: Antimicrobial activity against Klebsiella pneumoniae isolate KpL expressing beta-lactamase OXA-48 by Etest method in presence of beta-lactamase inhibitor clavulanic acid; how it was run: as §2
Escherichia coli [12] = assay: Antimicrobial activity against Escherichia coli isolate J53 harboring pL containing beta-lactamase OXA-48 located within transposon Tn1999.2 by Etest method in presence of beta-lactamase inhibitor clavulanic acid; how it was run: as §1
Escherichia coli [13] = assay: Antimicrobial activity against Escherichia coli isolate TOP10 harboring pPR containing beta-lactamase and TEM-101 by Etest method in presence of beta-lactamase inhibitor clavulanic acid
How it was run: (§3)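 β-Lactam MICs read with Etest strips. Strains are E. coli TOP10 host and TOP10 transformants made with plasmid DNA extract when conjugation failed. Transformants were selected on LB agar with ticarcillin 50 μg/ml.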

Escherichia coli [14] = assay: Antimicrobial activity against Escherichia coli isolate J53 harboring pEnc2 containing beta-lactamase OXA-48 located within transposon Tn1999 by Etest method in presence of beta-lactamase inhibitor clavulanic acid; how it was run: as §1
Citrobacter freundii [15] = assay: Antimicrobial activity against Citrobacter freundii isolate expressing beta-lactamase OXA-48 by Etest method in presence of beta-lactamase inhibitor clavulanic acid; how it was run: as §2
Escherichia coli [16] = assay: Antimicrobial activity against Escherichia coli isolate J53 harboring pCF containing beta-lactamase OXA-48 located within transposon Tn1999 by Etest method in presence of beta-lactamase inhibitor clavulanic acid; how it was run: as §1
Escherichia coli [17] = assay: Antimicrobial activity against Escherichia coli isolate J53 harboring pEcA containing beta-lactamase OXA-48 located within transposon Tn1999.2 by Etest method in presence of beta-lactamase inhibitor clavulanic acid; how it was run: as §1
Escherichia coli [18] = assay: Antimicrobial activity against Escherichia coli isolate J53 by Etest method in presence of beta-lactamase inhibitor clavulanic acid
Klebsiella pneumoniae [19] = assay: Antimicrobial activity against Klebsiella pneumoniae isolate KpB expressing OXA-48 and CTX-M-15 by Etest method
Escherichia coli [20] = assay: Antimicrobial activity against Escherichia coli isolate J53 harboring p3A containing beta-lactamase OXA-48 located within transposon Tn1999 by Etest method; how it was run: as §1
Klebsiella pneumoniae [21] = assay: Antimicrobial activity against Klebsiella pneumoniae isolate Kp4A expressing beta-lactamase OXA-48 and CTX-M-15 by Etest method
Klebsiella pneumoniae [22] = assay: Antimicrobial activity against Klebsiella pneumoniae isolate Kp5A expressing beta-lactamase OXA-48 and SHV-5 by Etest method
Klebsiella pneumoniae [23] = assay: Antimicrobial activity against Klebsiella pneumoniae isolate Kp6A expressing beta-lactamase OXA-48 and TEM-150 by Etest method
Escherichia coli [24] = assay: Antimicrobial activity against Escherichia coli isolate J53 harboring p5A containing beta-lactamase OXA-48 located within transposon Tn1999 by Etest method; how it was run: as §1
Escherichia coli [25] = assay: Antimicrobial activity against Escherichia coli isolate J53 harboring p7A containing beta-lactamase OXA-48 located within transposon Tn1999 by Etest method; how it was run: as §1
Klebsiella pneumoniae [26] = assay: Antimicrobial activity against Klebsiella pneumoniae isolate KpI-2 expressing beta-lactamase OXA-48 and CTX-M-15 by Etest method
Escherichia coli [27] = assay: Antimicrobial activity against Escherichia coli isolate J53 harboring pI-1 containing beta-lactamase OXA-48 located within transposon Tn1999.2 by Etest method; how it was run: as §1
Escherichia coli [28] = assay: Antimicrobial activity against Escherichia coli isolate J53 harboring pI-2 containing beta-lactamase OXA-48 located within transposon Tn1999.2 by Etest method; how it was run: as §1
Klebsiella pneumoniae [29] = assay: Antimicrobial activity against Klebsiella pneumoniae isolate KpE expressing beta-lactamase OXA-48 and CTX-M-15 by Etest method
Escherichia coli [30] = assay: Antimicrobial activity against Escherichia coli isolate J53 harboring pE containing beta-lactamase OXA-48 located within transposon Tn1999.2 by Etest method; how it was run: as §1
Klebsiella pneumoniae [31] = assay: Antimicrobial activity against Klebsiella pneumoniae isolate KpBEL expressing beta-lactamase OXA-48 by Etest method; how it was run: as §2
Escherichia coli [32] = assay: Antimicrobial activity against Escherichia coli isolate J53 harboring pBEL containing beta-lactamase OXA-48 located within transposon Tn1999.2 by Etest method; how it was run: as §1
Providencia rettgeri = assay: Antimicrobial activity against Providencia rettgeri isolate expressing beta-lactamase OXA-48 and TEM-101 by Etest method
Escherichia coli [33] = assay: Antimicrobial activity against Escherichia coli isolate TOP10 harboring pPR containing beta-lactamase and TEM-101 by Etest method; how it was run: as §3
Citrobacter freundii [34] = assay: Antimicrobial activity against Citrobacter freundii isolate expressing beta-lactamase OXA-48 by Etest method
Escherichia coli [35] = assay: Antimicrobial activity against Escherichia coli isolate A expressing beta-lactamase OXA-48 and TEM-150 by Etest method
Escherichia coli [36] = assay: Antimicrobial activity against Escherichia coli isolate J53 harboring pEcA containing beta-lactamase OXA-48 located within transposon Tn1999.2 by Etest method; how it was run: as §1
Klebsiella pneumoniae [37] = assay: Antimicrobial activity against Klebsiella pneumoniae isolate Kp11978 expressing beta-lactamase OXA-48, SHV-2a and TEM-1 by Etest method in presence of beta-lactamase inhibitor clavulanic acid; how it was run: as §2

Row | Compound | MIC (Escherichia coli [1]) [µg/mL] | MIC (Escherichia coli [2]) [µg/mL] | MIC (Escherichia coli [3]) [µg/mL] | MIC (Klebsiella pneumoniae [4]) [µg/mL] | MIC (Klebsiella pneumoniae [5]) [µg/mL] | MIC (Klebsiella pneumoniae [6]) [µg/mL] | MIC (Escherichia coli [7]) [µg/mL] | MIC (Klebsiella pneumoniae [8]) [µg/mL] | MIC (Escherichia coli [9]) [µg/mL] | MIC (Escherichia coli [10]) [µg/mL] | MIC (Klebsiella pneumoniae [11]) [µg/mL] | MIC (Escherichia coli [12]) [µg/mL] | MIC (Escherichia coli [13]) [µg/mL] | MIC (Escherichia coli [14]) [µg/mL] | MIC (Citrobacter freundii [15]) [µg/mL] | MIC (Escherichia coli [16]) [µg/mL] | MIC (Escherichia coli [17]) [µg/mL] | MIC (Escherichia coli [18]) [µg/mL] | MIC (Klebsiella pneumoniae [19]) [µg/mL] | MIC (Escherichia coli [20]) [µg/mL] | other results
1 | CC1(C)S[C@@H]2[C@H](NC(=O)[C@H](C(=O)O)c3ccsc3)C(=O)N2[C@H]1C(=O)O [TICARCILLIN] | > 512 | > 512 | > 512 | > 512 | > 512 | > 512 | > 512 | > 512 | > 512 | > 256 | > 256 | > 256 | > 256 | > 512 | > 512 | > 512 | > 256 | 2 | > 512 | > 512 | MIC (Klebsiella pneumoniae [21]): > 512 µg/mL; MIC (Klebsiella pneumoniae [22]): > 512 µg/mL; MIC (Klebsiella pneumoniae [23]): > 512 µg/mL; MIC (Escherichia coli [24]): > 512 µg/mL; MIC (Escherichia coli [25]): > 512 µg/mL; MIC (Klebsiella pneumoniae [26]): > 512 µg/mL; MIC (Escherichia coli [27]): > 512 µg/mL; MIC (Escherichia coli [28]): > 512 µg/mL; MIC (Klebsiella pneumoniae [29]): > 512 µg/mL; MIC (Escherichia coli [30]): > 512 µg/mL; MIC (Klebsiella pneumoniae [31]): > 256 µg/mL; MIC (Escherichia coli [32]): > 256 µg/mL; MIC (Providencia rettgeri): > 256 µg/mL; MIC (Escherichia coli [33]): > 256 µg/mL; MIC (Citrobacter freundii [34]): > 512 µg/mL; MIC (Escherichia coli [35]): > 256 µg/mL; MIC (Escherichia coli [36]): > 256 µg/mL; MIC (Klebsiella pneumoniae [37]): > 512 µg/mL
2 | CC1(C)S[C@@H]2[C@H](NC(=O)[C@H](N)c3ccc(O)cc3)C(=O)N2[C@H]1C(=O)O [AMOXICILLIN] | > 512 | > 512 | > 512 | > 512 | > 512 | > 512 | > 512 | > 512 | > 512 | > 256 | > 256 | > 256 | > 256 | > 512 | > 512 | > 512 | > 256 | 4 | > 512 | > 512 | MIC (Klebsiella pneumoniae [21]): > 512 µg/mL; MIC (Klebsiella pneumoniae [22]): > 512 µg/mL; MIC (Klebsiella pneumoniae [23]): > 512 µg/mL; MIC (Escherichia coli [24]): > 512 µg/mL; MIC (Escherichia coli [25]): > 512 µg/mL; MIC (Klebsiella pneumoniae [26]): > 512 µg/mL; MIC (Escherichia coli [27]): > 512 µg/mL; MIC (Escherichia coli [28]): > 512 µg/mL; MIC (Klebsiella pneumoniae [29]): > 512 µg/mL; MIC (Escherichia coli [30]): > 512 µg/mL; MIC (Klebsiella pneumoniae [31]): > 256 µg/mL; MIC (Escherichia coli [32]): > 256 µg/mL; MIC (Providencia rettgeri): > 256 µg/mL; MIC (Escherichia coli [33]): > 256 µg/mL; MIC (Citrobacter freundii [34]): > 512 µg/mL; MIC (Escherichia coli [35]): > 256 µg/mL; MIC (Escherichia coli [36]): > 256 µg/mL; MIC (Klebsiella pneumoniae [37]): > 512 µg/mL
